Calls of active or inactive are those of the source.
Key:
[1] = target: Ribosomal protein S6 kinase alpha-3 (Homo sapiens) (UniProt P51812); assay: Inhibition of human Rsk2 (2 to end residues) using KKKNRTLSVA as substrate measured after 40 mins in presence of [gamma33P]ATP by scintillation counting method
In short: (§1)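 Kinase panel of 422 kinases screened by Eurofins KinaseProfiler at a single test-compound concentration of 10 µM.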

[2] = target: Fibroblast growth factor receptor 3 (Homo sapiens) (UniProt P22607); assay: Inhibition of recombinant human FGFR3 (447 to 761 residues) at 10 uM using poly(Glu, Tyr) 4:1 as substrate measured after 40 mins in presence of [gamma33P]ATP by scintillation counting method
Chain of Fibroblast growth factor receptor 3 (Homo sapiens) (P22607 23-806 limits assumed): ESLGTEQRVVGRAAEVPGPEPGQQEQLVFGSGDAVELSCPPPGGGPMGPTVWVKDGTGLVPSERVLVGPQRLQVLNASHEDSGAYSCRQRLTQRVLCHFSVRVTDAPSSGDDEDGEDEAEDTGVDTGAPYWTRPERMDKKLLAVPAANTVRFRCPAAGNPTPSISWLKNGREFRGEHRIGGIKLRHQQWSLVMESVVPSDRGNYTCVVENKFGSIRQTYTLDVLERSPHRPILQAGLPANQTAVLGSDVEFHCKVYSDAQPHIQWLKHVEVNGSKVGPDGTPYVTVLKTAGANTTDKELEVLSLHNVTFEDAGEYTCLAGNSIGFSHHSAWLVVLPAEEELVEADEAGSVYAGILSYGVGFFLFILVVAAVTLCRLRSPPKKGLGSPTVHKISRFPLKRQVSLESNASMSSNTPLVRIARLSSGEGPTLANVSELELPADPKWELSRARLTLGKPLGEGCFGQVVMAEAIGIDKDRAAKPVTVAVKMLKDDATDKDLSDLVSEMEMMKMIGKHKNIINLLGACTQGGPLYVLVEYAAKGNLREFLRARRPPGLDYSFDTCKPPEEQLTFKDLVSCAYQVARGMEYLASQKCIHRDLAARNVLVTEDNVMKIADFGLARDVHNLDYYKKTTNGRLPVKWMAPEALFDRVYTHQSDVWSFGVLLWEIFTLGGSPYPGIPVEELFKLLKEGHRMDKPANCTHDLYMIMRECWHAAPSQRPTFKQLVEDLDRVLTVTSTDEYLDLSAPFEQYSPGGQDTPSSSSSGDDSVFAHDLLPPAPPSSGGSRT

[3] = Aqueous solubility of the compound by HPLC analysis; type: physicochemical; conditions: buffer
In short: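 Measured by HPLC on a C18 reversed-phase column.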

[4] = test system: Tyrosine-protein kinase ABL1 (Homo sapiens), P00519 [T315I]; assay: Inhibition of recombinant human ABL T315I mutant (27 to end residues) at 10 uM using EAIYAAPFAKKK as substrate measured after 40 mins in presence of [gamma33P]ATP by scintillation counting method
[5] = target: Tyrosine-protein kinase JAK1 (Homo sapiens) (UniProt P23458); assay: Inhibition of recombinant human JAK1 (866 to end residues) at 10 uM using GEEPLYWSFPAKKK as substrate measured after 40 mins in presence of [gamma33P]ATP by scintillation counting method
[6] = target: Bromodomain adjacent to zinc finger domain protein 2B (Homo sapiens) (UniProt Q9UIF8); assay: Binding affinity to human N-terminal His-tagged BAZ2B assessed as change in melting temperature at 10 uM by SYPRO orange dye-based fluorescence assay
In short: (§2)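 Thermal shift with His-tagged human bromodomain at 2 μM final in 10 mM HEPES pH 7.5, 500 mM NaCl. Compound at 10 μM final with 0.1% DMSO; SYPRO Orange at 1:1000. Equilibrated 3 min at 25 °C, then heated from 25 to 95 °C at 1 °C/min. Melting temperature shift taken from fluorescence; at least duplicate.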

[7] = target: Bromodomain-containing protein 4 (Homo sapiens) (UniProt O60885); assay: Binding affinity to human N-terminal His-tagged BRD4 bromodomain1 assessed as change in melting temperature at 10 uM by SYPRO orange dye-based fluorescence assay; in short: as §2
[8] = target: Bromodomain and PHD finger-containing protein 3 (Homo sapiens) (UniProt Q9ULD4); assay: Binding affinity to human partial length BRPF3 (E588 to G701 residues) expressed in bacterial expression system at 1 uM by BROMOscan assay
In short: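 BROMOscan bromodomain cross-screen run by an outside service, compound at 1 µM against 32 recombinant bromodomains. Binding given as percent of control.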

[9] = target: Serine/threonine-protein kinase Chk1 (Homo sapiens) (UniProt O14757); assay: Inhibition of recombinant full length human CHK1 at 10 uM using KKKVSRSGLYRSPSMPENLNRPR as substrate measured after 40 mins in presence of [gamma33P]ATP by scintillation counting method
[10] = target: Ephrin type-A receptor 4 (Homo sapiens) (UniProt P54764); assay: Inhibition of recombinant human EphA4 (601 to 892 residues) at 10 uM using poly(Glu, Tyr) 4:1 as substrate measured after 40 mins in presence of [gamma33P]ATP by scintillation counting method
[11] = target: Dual specificity mitogen-activated protein kinase kinase 1 (Homo sapiens) (UniProt Q02750); assay: Inhibition of recombinant full-length human MEK1 at 10 uM using unactive MAPK2 as substrate measured after 40 mins in presence of [gamma33P]ATP by scintillation counting method
[12] = target: Ribosomal protein S6 kinase alpha-1 (Homo sapiens) (UniProt Q15418); assay: Inhibition of recombinant full-length human Rsk1 at 10 uM using KKKNRTLSVA as substrate measured after 40 mins in presence of [gamma33P]ATP by scintillation counting method
Chain of Ribosomal protein S6 kinase alpha-1 (Homo sapiens) (Q15418 whole entry): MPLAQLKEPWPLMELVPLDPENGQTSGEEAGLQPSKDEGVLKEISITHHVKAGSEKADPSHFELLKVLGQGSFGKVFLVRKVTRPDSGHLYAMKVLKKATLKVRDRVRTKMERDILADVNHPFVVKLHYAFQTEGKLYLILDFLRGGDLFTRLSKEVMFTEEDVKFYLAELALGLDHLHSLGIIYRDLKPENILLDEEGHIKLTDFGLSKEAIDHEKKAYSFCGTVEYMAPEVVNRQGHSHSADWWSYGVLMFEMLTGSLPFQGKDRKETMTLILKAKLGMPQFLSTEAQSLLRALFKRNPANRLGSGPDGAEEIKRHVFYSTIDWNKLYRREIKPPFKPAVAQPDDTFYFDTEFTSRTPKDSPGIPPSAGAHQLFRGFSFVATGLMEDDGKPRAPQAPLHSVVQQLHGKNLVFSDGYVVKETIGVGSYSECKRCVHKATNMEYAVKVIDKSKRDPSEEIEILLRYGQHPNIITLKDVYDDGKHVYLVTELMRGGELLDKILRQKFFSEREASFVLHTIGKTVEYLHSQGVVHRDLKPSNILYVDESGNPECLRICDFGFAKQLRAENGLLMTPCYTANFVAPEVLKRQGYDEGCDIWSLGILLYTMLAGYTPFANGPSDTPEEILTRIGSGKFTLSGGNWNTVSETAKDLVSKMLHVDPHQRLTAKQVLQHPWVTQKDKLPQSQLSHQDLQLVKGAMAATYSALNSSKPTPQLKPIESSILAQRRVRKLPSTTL

[13] = test system: Proto-oncogene tyrosine-protein kinase receptor Ret (Homo sapiens), P07949 [V804M]; assay: Inhibition of human Ret V804M mutant (658 to end residues) using KKKVSRSGLYRSPSMPENLNRPR as substrate measured after 40 mins in presence of [gamma33P]ATP by scintillation counting method; in short: as §1
Chain of Proto-oncogene tyrosine-protein kinase receptor Ret (Homo sapiens), P07949 [V804M] (P07949 whole entry V804M): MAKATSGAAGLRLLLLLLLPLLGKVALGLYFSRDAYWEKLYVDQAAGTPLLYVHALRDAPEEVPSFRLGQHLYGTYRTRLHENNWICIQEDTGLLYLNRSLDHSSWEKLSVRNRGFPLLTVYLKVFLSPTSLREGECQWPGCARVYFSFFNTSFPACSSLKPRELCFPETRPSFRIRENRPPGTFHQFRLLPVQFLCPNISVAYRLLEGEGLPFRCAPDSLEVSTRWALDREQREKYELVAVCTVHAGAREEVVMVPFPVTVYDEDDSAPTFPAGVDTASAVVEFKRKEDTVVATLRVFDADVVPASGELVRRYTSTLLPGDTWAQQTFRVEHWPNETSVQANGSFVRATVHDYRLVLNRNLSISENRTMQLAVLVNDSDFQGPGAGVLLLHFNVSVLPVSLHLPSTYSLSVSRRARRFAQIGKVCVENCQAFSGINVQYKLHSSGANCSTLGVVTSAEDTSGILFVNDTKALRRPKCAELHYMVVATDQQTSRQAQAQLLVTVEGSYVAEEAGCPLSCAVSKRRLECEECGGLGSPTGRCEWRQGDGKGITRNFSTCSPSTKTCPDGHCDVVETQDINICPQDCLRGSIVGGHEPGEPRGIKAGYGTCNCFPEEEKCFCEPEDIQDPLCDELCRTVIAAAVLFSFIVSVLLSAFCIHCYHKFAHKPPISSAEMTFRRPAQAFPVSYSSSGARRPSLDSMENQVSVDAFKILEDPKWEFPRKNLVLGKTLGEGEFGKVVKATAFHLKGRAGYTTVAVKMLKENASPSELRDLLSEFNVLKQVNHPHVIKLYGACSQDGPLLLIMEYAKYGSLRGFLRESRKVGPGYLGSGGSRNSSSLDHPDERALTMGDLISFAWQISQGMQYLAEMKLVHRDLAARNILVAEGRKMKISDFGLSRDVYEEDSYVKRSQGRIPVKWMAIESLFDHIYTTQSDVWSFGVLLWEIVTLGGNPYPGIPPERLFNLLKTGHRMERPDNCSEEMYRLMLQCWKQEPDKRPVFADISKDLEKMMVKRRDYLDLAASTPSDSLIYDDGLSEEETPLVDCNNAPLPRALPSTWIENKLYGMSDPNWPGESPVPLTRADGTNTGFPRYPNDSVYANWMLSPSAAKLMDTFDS

[14] = target: Testis-specific serine/threonine-protein kinase 1 (Homo sapiens) (UniProt Q9BXA7); assay: Inhibition of recombinant full-length human TSSK1 at 10 uM using KKKVSRSGLYRSPSMPENLNRPR as substrate measured after 120 mins in presence of [gamma33P]ATP by scintillation counting method
Chain of Testis-specific serine/threonine-protein kinase 1 (Homo sapiens) (Q9BXA7 whole entry): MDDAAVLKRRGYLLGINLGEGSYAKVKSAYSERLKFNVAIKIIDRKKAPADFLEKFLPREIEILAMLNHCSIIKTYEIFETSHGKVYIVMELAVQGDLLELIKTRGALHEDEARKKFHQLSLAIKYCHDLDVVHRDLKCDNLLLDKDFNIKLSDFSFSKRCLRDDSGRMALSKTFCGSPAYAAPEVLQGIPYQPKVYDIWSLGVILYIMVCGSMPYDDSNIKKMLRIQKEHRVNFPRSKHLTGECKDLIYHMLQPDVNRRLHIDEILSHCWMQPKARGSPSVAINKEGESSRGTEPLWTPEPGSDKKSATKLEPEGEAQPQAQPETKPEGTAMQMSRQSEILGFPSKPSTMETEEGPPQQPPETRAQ

[15] = test system: Tyrosine-protein kinase ABL1 (Homo sapiens), P00519 [H396P]; assay: Inhibition of recombinant human ABL H396P mutant (27 to end residues) at 10 uM using EAIYAAPFAKKK as substrate measured after 40 mins in presence of [gamma33P]ATP by scintillation counting method
[16] = target: Dual specificity protein kinase CLK2 (Homo sapiens) (UniProt P49760); assay: Inhibition of recombinant human CLK2 (138 to end residues) at 10 uM using YRRAAVPPSPSLSRHSSPHQS(p)EDEEE as substrate measured after 40 mins in presence of [gamma33P]ATP by scintillation counting method
[17] = target: Tau-tubulin kinase 1 (Homo sapiens) (UniProt Q5TCY1); assay: Inhibition of human TTBK1 (1 to 479 residues) using Casein as substrate measured after 40 mins in presence of [gamma33P]ATP by scintillation counting method
[18] = target: Calcium/calmodulin-dependent protein kinase kinase 1 (Homo sapiens) (UniProt Q8N5S9); assay: Inhibition of recombinant full-length human CAMKk1 at 10 uM using calmodulin as substrate measured after 40 mins in presence of [gamma33P]ATP by scintillation counting method
Chain of Calcium/calmodulin-dependent protein kinase kinase 1 (Homo sapiens) (Q8N5S9 whole entry, looked up): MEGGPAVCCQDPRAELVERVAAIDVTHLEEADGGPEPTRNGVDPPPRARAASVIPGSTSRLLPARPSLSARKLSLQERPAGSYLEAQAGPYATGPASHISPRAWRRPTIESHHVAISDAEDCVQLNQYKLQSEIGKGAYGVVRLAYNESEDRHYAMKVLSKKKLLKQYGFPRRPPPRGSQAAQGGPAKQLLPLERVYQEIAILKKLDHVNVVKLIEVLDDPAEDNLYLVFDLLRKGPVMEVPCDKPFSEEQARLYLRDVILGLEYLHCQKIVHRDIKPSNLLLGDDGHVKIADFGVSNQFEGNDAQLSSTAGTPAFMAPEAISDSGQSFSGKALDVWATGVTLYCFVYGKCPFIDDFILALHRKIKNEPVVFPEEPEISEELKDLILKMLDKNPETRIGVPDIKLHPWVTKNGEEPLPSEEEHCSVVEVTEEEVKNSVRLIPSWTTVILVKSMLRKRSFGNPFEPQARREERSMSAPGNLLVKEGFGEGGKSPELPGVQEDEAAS

[19] = target: Ephrin type-B receptor 4 (Homo sapiens) (UniProt P54760); assay: Inhibition of recombinant human EphB4 (561 to end residues) at 10 uM using poly (Glu, Tyr) 4:1 as substrate measured after 40 mins in presence of [gamma33P]ATP by scintillation counting method
Chain of Ephrin type-B receptor 4 (Homo sapiens) (P54760 whole entry): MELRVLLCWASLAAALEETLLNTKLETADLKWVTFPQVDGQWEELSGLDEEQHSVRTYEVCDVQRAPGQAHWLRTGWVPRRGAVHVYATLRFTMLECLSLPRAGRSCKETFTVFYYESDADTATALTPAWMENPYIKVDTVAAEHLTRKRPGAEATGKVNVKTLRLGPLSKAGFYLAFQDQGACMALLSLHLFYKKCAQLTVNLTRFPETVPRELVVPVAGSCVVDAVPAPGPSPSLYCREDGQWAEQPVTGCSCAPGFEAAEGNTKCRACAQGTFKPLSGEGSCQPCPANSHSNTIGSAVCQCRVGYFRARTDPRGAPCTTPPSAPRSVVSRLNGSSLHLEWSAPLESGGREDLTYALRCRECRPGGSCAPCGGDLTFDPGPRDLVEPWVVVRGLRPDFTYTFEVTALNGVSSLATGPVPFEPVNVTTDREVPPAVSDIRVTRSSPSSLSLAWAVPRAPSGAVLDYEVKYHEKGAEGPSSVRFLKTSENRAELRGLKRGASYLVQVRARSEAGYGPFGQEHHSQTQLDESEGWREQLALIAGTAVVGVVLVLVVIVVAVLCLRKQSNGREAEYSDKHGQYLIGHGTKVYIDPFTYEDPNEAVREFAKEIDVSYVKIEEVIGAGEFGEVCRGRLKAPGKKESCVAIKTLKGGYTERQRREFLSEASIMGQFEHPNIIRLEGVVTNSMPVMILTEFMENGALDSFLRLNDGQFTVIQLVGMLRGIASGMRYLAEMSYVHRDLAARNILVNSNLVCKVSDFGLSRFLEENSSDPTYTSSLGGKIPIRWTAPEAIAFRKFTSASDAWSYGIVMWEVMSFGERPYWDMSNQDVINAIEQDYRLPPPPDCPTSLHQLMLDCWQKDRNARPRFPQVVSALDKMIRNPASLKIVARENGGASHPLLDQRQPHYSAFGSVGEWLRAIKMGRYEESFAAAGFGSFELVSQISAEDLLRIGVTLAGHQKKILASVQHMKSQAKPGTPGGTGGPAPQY

[20] = test system: PI3-kinase p110-alpha/p85-alpha (Homo sapiens), P27986+P42336 [H1047R]; assay: Inhibition of recombinant full-length human PI3K p110alpha/p85alpha H1047R mutant at 10 uM using phosphatidylinositol-4, 5-bisphosphate as substrate measured after 40 mins by fluorescence assay; type: protein-complex assay
[21] = target: Muscle, skeletal receptor tyrosine-protein kinase (Homo sapiens) (UniProt O15146); assay: Inhibition of recombinant human MuSK (530 to end residues) at 10 uM using myelin basic protein as substrate measured after 40 mins in presence of [gamma33P]ATP by scintillation counting method
[22] = target: 5'-AMP-activated protein kinase catalytic subunit alpha-2 (Homo sapiens) (UniProt P54646); assay: Inhibition of recombinant full-length human AMPKalpha2 at 10 uM using AMARAASAAALARRR as substrate measured after 40 mins in presence of [gamma33P]ATP by scintillation counting method
Chain of 5'-AMP-activated protein kinase catalytic subunit alpha-2 (Homo sapiens) (P54646 whole entry, looked up): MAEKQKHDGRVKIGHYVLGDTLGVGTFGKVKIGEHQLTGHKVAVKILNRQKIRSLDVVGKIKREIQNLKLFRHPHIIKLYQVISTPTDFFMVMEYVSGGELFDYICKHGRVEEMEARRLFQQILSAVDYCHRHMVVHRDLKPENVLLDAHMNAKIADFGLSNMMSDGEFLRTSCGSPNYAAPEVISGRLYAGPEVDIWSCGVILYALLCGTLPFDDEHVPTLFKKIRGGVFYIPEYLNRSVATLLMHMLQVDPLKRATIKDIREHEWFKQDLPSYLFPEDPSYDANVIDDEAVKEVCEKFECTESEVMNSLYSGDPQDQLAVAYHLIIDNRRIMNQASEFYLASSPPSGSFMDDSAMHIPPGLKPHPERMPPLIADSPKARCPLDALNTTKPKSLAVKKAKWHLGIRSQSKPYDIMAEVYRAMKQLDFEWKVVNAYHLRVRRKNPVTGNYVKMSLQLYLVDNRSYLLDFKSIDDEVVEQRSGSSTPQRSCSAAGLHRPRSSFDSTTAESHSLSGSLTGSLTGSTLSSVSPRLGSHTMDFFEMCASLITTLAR

CN1C[C@H](Nc2nc3cc[nH]c3c(=O)n2C)C[C@H](c2ccc3c(c2)OCCO3)C1
480 µM: solubility [3]
inactive: inhibition [1] | inhibition [2] | inhibition [4] | inhibition [5] | inhibition [9] | inhibition [10] | inhibition [11] | inhibition [12] | inhibition [13] | inhibition [14] | inhibition [15] | inhibition [16] | inhibition [17] | inhibition [18] | inhibition [19] | inhibition [20] | inhibition [21] | inhibition [22]
0.1 °C: ΔTm [7]
1.9 °C: ΔTm [6]
active: Activity [8]
